Where two headings read alike, the source gives them in different places. Marks after values point to notes of the source that are not given here.
How the values were obtained:
[1] = Indiscriminate thiol reactivity assay with cysteine; type: physicochemical; conditions: for Cysteine adduct formation: incubated with cysteine for 23 h, LC–MS; for Cysteine adduct pH 5.5 / Cysteine adduct pH 7.5 / Cysteine adduct pH 8.0: 23 h incubation with 10 mM cysteine at 37 °C, LC–MS UV trace
How it was run: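 Test compound was incubated with 10 mM cysteine in buffer at pH 5.5, 7.5 or 8.0 for 23 h at 37 °C. Cysteine adduct formation was quantified from the LC–MS UV trace.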

[2] = Indiscriminate thiol reactivity assay with GSH; type: physicochemical; conditions: 23 h incubation with 5 mM GSH at 37 °C, LC–MS UV trace
How it was run: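 Test compound was incubated with 5 mM GSH in buffer at 37 °C for 23 h. Adduct formation was quantified from the LC–MS UV trace.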

hCatK [3] = target: T1, hCatK (Homo sapiens, UniProt P43235); assay: Kinetic evaluation of covalent inhibitors; type: biochemical
T1 sequence (P43235 115-329): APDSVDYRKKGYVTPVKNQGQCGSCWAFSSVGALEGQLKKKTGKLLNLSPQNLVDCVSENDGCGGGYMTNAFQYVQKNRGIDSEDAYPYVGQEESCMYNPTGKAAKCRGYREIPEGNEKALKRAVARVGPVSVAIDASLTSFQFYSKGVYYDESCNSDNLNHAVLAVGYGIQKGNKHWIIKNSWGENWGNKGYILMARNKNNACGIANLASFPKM
How it was run: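 Recombinant hCatK (100 pM) was used with 4 μM Z-FR-AMC at 26 °C. The reaction was started by adding enzyme to substrate plus test compound. Progress curves of substrate hydrolysis were fitted to derive kinetic constants. Values are mean ± SD of one representative experiment measured in triplicate.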

hCatK [4] = target: T1, hCatK; assay: In vitro inhibition assay, fluorogenic substrate; type: biochemical
How it was run: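 Fluorogenic substrate was then added and proteolytic activity read. Values are mean ± SD of one representative experiment measured in triplicate. Selectivity was taken from IC50 values across these proteases.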

hCatK [5] = target: T1, hCatK; assay: Reversibility of inhibition; type: biochemical; conditions: 300-fold dilution into Z-FR-AMC
How it was run: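 Jump dilution: recombinant hCatK was preincubated with test compound at high concentration to fully occupy the active site. The mixture was then diluted 300-fold into Z-FR-AMC solution. Progress curves of hCatK activity were recorded to detect recovery of substrate hydrolysis. E-64 served as control.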

human osteoclasts (OCs) [6] = assay: Bone resorption by osteoclasts cultured on cortical bone slices; type: cell-based
How it was run: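 Human CD14+ monocytes were seeded on bone slices, with M-CSF added on day 0 and RANKL on day 3 to drive osteoclast maturation. Medium containing test compound or DMSO was refreshed on days 7, 10, 13 and 16. On day 21 the cells were washed off and lysed. Resorption pits (trenches vs pits) were stained with Coomassie Brilliant Blue, and total resorption area was quantified.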

CatK [7] = target: T2, CatK (Homo sapiens, UniProt P43235); assay: Cathepsin K activity in osteoclast lysates; type: cell-based; conditions: lysates treated with BMV109; increase with ODN ascribed to displacement by probe
T2 sequence (P43235 115-329): T1 sequence (P43235 115-329)

human osteoclasts (OCs) [8] = assay: TRAcP staining and counting of mature OCs on plastic; type: cell-based; conditions: highest concentrations
[9] = cited from earlier work
rodentCatK = conditions: mice and rats; cited from earlier work
[10] = cited from earlier work; remark: listed apart in the source
CatK [11] = conditions: 100 nM; cited from earlier work
[12] = 100 pM hCatK, 4 μM Z-FR-AMC, 26 °C, reversible covalent

Row | Structure (SMILES) | Cysteine adduct formation [1] | Cysteine adduct pH 5.5 [1] | Cysteine adduct pH 7.5 [1] | Cysteine adduct pH 8.0 [1] | GSH adduct pH 7.5 [2] | also measured
1 | CC#CC(=O)N1CCC[C@H]1c1nc(-c2ccc(C(=O)Nc3ccccn3)cc2)c2c(N)nccn12 [Acalabrutinib] | observed | 19% | 98% | 97% | 95% | 
2 | CN(C)C/C=C/C(=O)Nc1cc2c(Nc3ccc(F)c(Cl)c3)ncnc2cc1O[C@H]1CCOC1 [Afatinib] | adduct formation that increases upon increasing the pH of the buffer | 92% | 98% | 95% | 94% | 
3 | CC(C)C[C@H](NC(=O)[C@H]1O[C@@H]1C(=O)O)C(=O)NCCCCN=C(N)N [Compound E-64, E-64] | adduct formation that increases upon increasing the pH of the buffer | <1% | 68% | 79% | 64% | Ki (hCatK [3]; 100 pM hCatK, 4 μM Z-FR-AMC, 26 °C, irreversible covalent, mean ± SD): 11 ± 1.6 nM
4 | C=CC(=O)N1CCC[C@@H](n2nc(-c3ccc(Oc4ccccc4)cc3)c3c(N)ncnc32)C1 [Ibrutinib] | adduct formation that increases upon increasing the pH of the buffer | 9% | 99% | 96% | 91% | 
5 | CC(C)(F)C[C@H](N[C@@H](c1ccc(-c2ccc(S(C)(=O)=O)cc2)cc1)C(F)(F)F)C(=O)NC1(C#N)CC1 [ODN, odanacatib] | adduct formation that increases upon increasing the pH of the buffer | <1% | 17% | 48% | 0%^b | IC50 (hCatK [4]): < 1 nM; Selectivity for CatK over related human cathepsins (hCatK [4]; from IC50 values of Table 2): selective for hCatK; Ki (hCatK [3]): 3.8 ± 2.7 nM; k5 (rate of covalent bond formation) (hCatK [3]; [12]): 0.12 ± 0.026 min⁻¹; k6 (rate of covalent bond dissociation) (hCatK [3]; [12]): 0.033 ± 0.0077 min⁻¹; Reversibility of hCatK inhibition (hCatK [5]): (fast) reversible inhibitor; Bone resorption morphology at 3 nM (human osteoclasts (OCs) [6]; 3 nM, 21 days culture, Coomassie staining): deep trenches; Bone resorption morphology at 15 nM (human osteoclasts (OCs) [6]; 15 nM, 21 days culture, Coomassie staining): shallow pits; Effective dose / concentrations inhibiting bone resorption (human osteoclasts (OCs) [6]; 21 days culture on bone slices): around 15 nM; Mature CatK activity in OC lysates (BMV109 labeling) (CatK [7]): strong increase of mature CatK activity; Number of OCs cultured on plastic (human osteoclasts (OCs) [8]): increase in the number of OCs; half-life [9]: 66 to 93 h; Reduction of apparent potency on rodentCatK compared to humanCatK (rodentCatK): up to 182 fold; Side effects in phase III clinical trials [10]: increased stroke risks and cardiovascular events; CatK expression upon ODN treatment (CatK [11]): significant increase in CatK expression; Number of OCs upon ODN treatment (CatK [11]): without an increase in the number of OCs
